Measured values as given in the EternaBench riboswitch data.

System: MS2 coat protein
Test: apparent Kd, MS2 coat protein; higher = weaker binding; RNA-MaP array; FMN 200 µM where present
How it was run: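 Each design was made on Illumina sequencing-chip clusters by stalled E. coli RNA polymerase and titrated with SNAP-549-labelled MS2 coat protein from 0.7 or 1.5 nM, doubling to 3 µM, in the absence and then the presence of constant ligand. The buffer was 100 mM Tris-HCl pH 7.5, 80 mM KCl, 4 mM MgCl2, BSA, DTT, yeast tRNA and Tween-20. The apparent Kd is the median of filtered per-cluster fits of binding curves, with green signal normalised to red-channel RNA signal and control-cluster median Fmax.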

[1] = designed as: ON switch for flavin mononucleotide, no ligand
[2] = ligand present: flavin mononucleotide, designed as: ON switch for flavin mononucleotide
[3] = designed as: OFF switch for flavin mononucleotide, no ligand
[4] = ligand present: flavin mononucleotide, designed as: OFF switch for flavin mononucleotide

| Sequence | apparent Kd [1] [nM] | apparent Kd [2] [nM] | apparent Kd [3] [nM] | apparent Kd [4] [nM] |
| --- | --- | --- | --- | --- |
| UUGGCGACGUAGAAGGGUGACAUGAGGAUCACCCAUGUGCCGAUAUUCCUCGAGAUAUGUCGGCCACAGGAUAUACGUGCCAUC | 51.8 | 98.6 |  |  |
| AAAUUCCUCACAGGAUAUCCUACAUGAGGAUCACCCAUGUACUAACUGAGCGAAUUGCAACAAAAGGAGAAGGGUGAGGUGAAG | 31.5 | 6.35 |  |  |
| GAUUAACAUGAGGAUCACCCAUGUCGUAUUAUGGGAGGAUAUACGUGGACCGUAGUCCGCGUAGAAGGCCUAAUUG | 93.8 | 28.7 |  |  |
| AUUGGUUUGCGAGGAUAUGCUAAUAGUAAGUAUGCAGAAGGCGCGUUACAUAGAACCUCUAGUUACAUGAGGAUCACCCAUGUU |  |  | 46.2 | 45.4 |
| CUGGUUGUCGAGGAUAUGCACCAGCUCGCUGACGCAGAAGGCGACACAUGAGGAUCACCCAUGUCGGUUCGCGU |  |  | 21.9 | 32.9 |
| AUCAGCUCGUCAGGAUAUACGUCACUGCGUCAGCAGUGUGGCAAGAUCACAUGAGGAUCACCCAUGUAGAAGGGACGAGCUGAU |  |  | 21.2 | 399 |
| UUAAUGAUGUAAGGAUAUACAUGAGGAUUUCUCGUAGAAGGUACAAGACAUGAGGAUCACCCAUGUGUCGCUCCGUAGAGCGUA | 288 | 302 |  |  |
| UUAAUUAUGUAAGGAUAUACAUGAGGAUUUCUCGUAGAAGGUACAUUACAUGAGGAUCACCCAUGUGGGUGUCCGUAGACGCCA | 632 | 614 |  |  |
| AGGUCAACCACAGGAUAUGGCUAGCAUAGCUAGCCAGAAGGGUGGUCAUAUCCAUGUAAAUACAUGAGGAUCACCCAUGUAUCC | 209 | 79.8 |  |  |
| UCUGUUCAAGGAUAUGCGUAAUGUGUUACGGCACGAGGUCUACAUGAGGAUCACCCAUGUAGAAGGUGAUCAGA |  |  | 21.5 | 22.2 |
| AAGAUGUUAGGAUAUGCUGCUCGUCACAAAAGUGAUGAGUAGCAGAAGGAACAUGAGGAUCACCCAUGUAAAGA |  |  | 31 | 55.3 |
| GGGUUUGGAGGAUAUACAUGAGGAUCACCCAUGUAGGGCCCGGGUAUUCCCGGGCCCUGUAGAAGGCCGGGCCC |  |  | 14.1 | 16.5 |
| AUAUGAUAGAUAGGAUAUACUGAGGUUGAAUGGGUAGAAGGAUCGAUAGGGAAGACUACAUGAGGAUCACCCAUGUUGUGUAUU | 151 | 81.6 |  |  |
| CGAAACUACGAGAAGGACAUGUGGUCCUUCAGUUACAUGAGGAUCACCCAUGUAGGAUAUCGUAGUUUCAGGAUCGUGAGAUCC |  |  | 58.6 | 16.6 |
| UUUACAUGAGGAUCACCCAUGUCUGUCACCCAUGUGUGCAAUCAGGAUAUGAUAUCAAUAAUAAAUUAGAAGGGAUAACAUGAG | 73.5 | 100 |  |  |
| CAGAGGAUGUAAGGAUAUCGUCAGGAUAACUGACGAGAAGGUACAUGAGGAUCACCCAUGUAUAUGAAAGAUAAUAAACCUCUG |  |  | 13.5 | 18.8 |
| AUAAUGAGUCAAGGAUAUCCGAGCUGAAUGCUAGGAGAAGGUGACAUGAGGAUCACCCAUGUCUCUCCGAGCAUGGUAUUCUCA |  |  | 28.6 | 33.6 |
| GGAUAGGACAGAGGAUAUACGUGCUAGAGACACUAGCAAAAUUUCCUCACAUGAGGAUCACCCAUGUAGAAGGCUGUCCUAUCG |  |  | 15.4 | 405 |
| CCCUGUGGAGGAUAUUGCAAAGGUGACAUGAGGAUCACCCAUGUUGGACGUUAAGCACUGCAAGAAGGCCGGUUGA |  |  | 50 | 24.5 |
| CGGUCGAUGUAAGGAUAUCGACUGGAUAACAGUCGAGAAGGUACAUGAGGAUCACCCAUGUAAUCCAAUAAUAAAUAACGACCG |  |  | 11.4 | 23.2 |
| UGGGUAAGUGUAGGAUAUUUAUAUUAAUAGUAUGGAGAAGGACAUGAGGAUCACCCAUGUACAGGAAGUUGCCCAUUUCCUCUC |  |  | 579 | 495 |
| UUUUUUUUUGUGAGGAUAUACUUUUUUUUUUUUUUGUAGAAGGCACAUGAGGAUCACCCAUGUUUUUUUUUCUC |  |  | 11.7 | 11.3 |
| CAUGCGGGCGGGUUUUUGAUACAUGAGGAUCACCCAUGUCUUGAGGAUAUCUUUGCAACACGCCAAGAGAAGGCAAGGCGUUUC |  |  | 33.6 | 107 |
| UUAUUAUAUGUAGGAUAUGCAUAUUGUUGUUAUGCAGAAGGACAUGAGGAUCACCCAUGUGUAUUAUUGUUAUAUAUUAUAUAU |  |  | 21.5 | 31.2 |
| CUUCUCAGAGUCAGGAUAUAGUCGAAAGGGCUAGACUAGAAGGGACAUGAGGAUCACCCAUGUAAAAUAUCAAA |  |  | 19.2 | 29.8 |
| GGAUGACAAAGUCAUCCUUAACGAACAUGAGGAUCACCCAUGUAGGAUAUGCUACUGAAACAGUAGCAGAAGGACAUGUGUCUU |  |  | 29.7 | 130 |
| AAUUAUAGGUAGAAGGUACUGUAUUAUGUGUUGUAAGGAUAUACUAUAUUAUUAGUUCUCAAGUUACAUGAGGAUCACCCAUGU | 10.3 | 8.02 |  |  |
